# About 300 (0.086%) of roughly 350,000 compounds were called active.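 How the source made its calls: active means mean inhibition across replicates of 30% or more, regardless of how many single replicates reach that level; inconclusive means mean under 30% yet at least half of replicates reach 30%; inactive means the rest.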 The list comes from a sample in which actives are over-represented; it also holds similar structures and randomly drawn compounds.
# Experiment: blockers of fibronectin fibrillogenesis by fibroblasts – AH1F cells, Alexa488-fibronectin fluorescence, plate reader, primary screen (AID 743247);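 further: positive control wells lacked labelled fibronectin entirely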
# Conditions: Alexa488-fibronectin deposition fluorescence, overnight, at 12.6 µM, stronger effect = higher value
# In short: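 test system = AH1F fibroblasts assembling fluorescent fibronectin matrix | quantity = 10000 AH1F cells per well | buffer or medium = DMEM plus 2% serum, read in PBS | doses = single dose, pinned | incubation = 1 h cell attachment, overnight exposure to compound and label | detection = fluorescence at 485 nm excitation, 525 nm emission | read-out basis = inhibition from reduced deposited-fibronectin fluorescence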
row,SMILES,inhibition
1,CO[C@@H]1CN(C)C(=O)c2cc(NC(=O)C3CC3)ccc2OC[C@@H](C)N(C(=O)NC(C)C)C[C@@H]1C,-0.851% (inactive)
2,COc1ccc(S(=O)(=O)N(C)C[C@@H]2Oc3ccc(NC(=O)Nc4cccc5ccccc45)cc3C(=O)N([C@H](C)CO)C[C@H]2C)cc1,9.82% (inactive)
3,COc1ccc2c3c([nH]c2c1)[C@@H](CO)N(C)CC31CCN(S(=O)(=O)c2ccc(C)cc2)CC1,3.31% (inactive)
4,O=C(Nc1cc(F)ccc1F)N[C@H]1CC[C@H](CCn2cc(C3CCCC3)nn2)O[C@@H]1CO,-1.92% (inactive)
5,CC(C)NC(=O)N[C@@H]1C=C[C@@H](CC(=O)N2CCCCC2)O[C@@H]1CO,-8.74% (inactive)
6,CNC[C@@H]1Oc2ccc(NC(C)=O)cc2CC(=O)N(C)C[C@@H]1C,-0.299% (inactive)
7,C[C@H](CO)N1C[C@H](C)[C@@H](CN(C)C(=O)Nc2cccc(F)c2)OCc2ccccc2-c2ccccc2C1=O,6.45% (inactive)
8,C[C@H](CO)N1C[C@H](C)[C@@H](CN(C)Cc2ccc(Cl)c(Cl)c2)Oc2ccc(NC(=O)Cn3cnnn3)cc2CC1=O,-6.99% (inactive)
9,CC(C)NC(=O)N[C@@H]1CC[C@H](CC(=O)NC2Cc3ccccc3C2)O[C@H]1CO,10.9% (inactive)
10,CN(C)CC(=O)N[C@@H]1CC[C@H](CCn2cc(C3CCCC3)nn2)O[C@H]1CO,5.53% (inactive)
11,C[C@H]1CN([C@@H](C)CO)C(=O)c2c(c3ccccc3n2C)-c2ccccc2CO[C@@H]1CN(C)C(=O)Nc1ccnc(N2CCOCC2)c1,4.14% (inactive)
12,COc1cccc(-c2cnc3c(c2)C(=O)N([C@@H](C)CO)C[C@@H](C)[C@@H](CN(C)Cc2ccc(C(=O)O)cc2)O3)c1,-19.8% (inactive)
13,CC(=O)N(C)C[C@@H]1Oc2ccc(N)cc2CC(=O)N(C)C[C@H]1C,-1.05% (inactive)
14,CN1C(=O)c2cc(NC(=O)c3cccs3)ccc2OC[C@H]2O[C@@H](CC(=O)NCC3CC3)CC[C@@H]21,-3.33% (inactive)
15,CN(C)C(=O)c1ccc(-c2ccc(C3[C@@H]4CN(S(=O)(=O)c5cccc(Cl)c5)C[C@H]3N4)cc2)cc1 (some centres not stated),-2.13% (inactive)
16,C[C@H](CO)N1C[C@H](C)[C@@H](CN(C)S(C)(=O)=O)Oc2cc(C#CC3CC3)ccc2S1(=O)=O,5.58% (inactive)
17,CS(=O)(=O)Nc1ccc2c(c1)[C@H]1C[C@@H](CC(=O)N3CCOCC3)O[C@@H](CO)[C@H]1O2,-0.107% (inactive)
18,COc1ccccc1NC(=O)N[C@H]1CC[C@H](CCNC(=O)Cc2ccccn2)O[C@@H]1CO,1.21% (inactive)
19,CNC[C@H]1Oc2ccccc2CC(=O)N(C)C[C@H]1C,-0.894% (inactive)
20,CN1C(=O)c2cc(NC(=O)Cc3ccccc3)ccc2OC[C@H]2O[C@H](CC(=O)NCc3ccc(Cl)cc3)CC[C@H]21,1.06% (inactive)
21,COc1ccc(S(=O)(=O)N2C[C@@H](O)COC[C@H]3O[C@@H](CC(=O)NCCN4CCCCC4)CC[C@@H]32)cc1,-7.51% (inactive)
22,COCC(=O)Nc1ccc2c(c1)OC[C@H](C)N(C)C[C@H](C)[C@@H](OC)CN(C)C2=O,-14.1% (inactive)
23,O=C(C[C@@H]1CC[C@@H]2[C@H](COC[C@@H](O)CN2C(=O)c2ccccc2F)O1)N1CCOCC1,-11.5% (inactive)

row,SMILES,inhibition
1,O=C(C1CCCCC1)N1CC2(C1)[C@H](c1ccccc1)[C@H](CO)N2CC1CCCC1,-10.3% (inactive)
2,CNC[C@H]1Oc2ccc(NC(=O)NC(C)C)cc2C(=O)N(C)C[C@@H]1C,-10.1% (inactive)
3,CO[C@H]1CN(C)C(=O)c2ccc(NC(C)=O)cc2OC[C@@H](C)N(C(=O)c2ccncc2)C[C@@H]1C,-5.05% (inactive)
4,C[C@H](CO)N1C[C@H](C)[C@@H](CN(C)C(=O)Cc2ccccn2)Oc2cc(-c3cccc(C(=O)N(C)C)c3)ccc2S1(=O)=O,3.4% (inactive)
5,O=C(C[C@@H]1C=C[C@@H](NC(=O)c2cccnc2)[C@H](CO)O1)NCc1ccncn1,11.1% (inactive)
6,CNC[C@H]1Oc2ncccc2C(=O)N(C)C[C@@H]1C,3.59% (inactive)
7,CCc1nc2c(OCCOc3ccccc3)cccn2c1N(C)C(=O)c1ccc(OC)cc1,5.55% (inactive)
8,O=C(C[C@@H]1CC[C@@H](NS(=O)(=O)c2ccc(F)cc2)[C@@H](CO)O1)NCCc1ccncc1,-5.79% (inactive)
9,COc1ccc([C@@H]2C/C=C\C[C@@H](c3ccc4c(c3)OCO4)NC(=O)CCC(=O)N2)c(OC)c1,8.56% (inactive)
10,CCc1nc2c(OCCc3cccc(OC)c3)cccn2c1N(C)C(=O)c1ccc(C)cc1,30.8% (active)
11,O=C(NCc1ccc(F)cc1)[C@@H]1[C@@H](CO)[C@@H]2Cn3c(cccc3=O)[C@@H]2N1C(=O)c1cccnc1,12.8% (inactive)
12,C/C=C/c1ccc(C2[C@H]3CNC[C@@H]2N3CC2CCOCC2)cc1 (some centres not stated),3.6% (inactive)
13,Cc1cccc(CS(=O)(=O)c2ncc(Cl)c(C(=O)Nc3ccc(F)cc3)n2)c1,34.8% (active)
14,O=C(C1CCC1)N1CC(=O)N2[C@H](CO)[C@H](c3ccc(C#CCc4ccccc4)cc3)[C@@H]2C1,-13.2% (inactive)
15,CCS(=O)(=O)Nc1ccc2c(c1)C(=O)N(C)[C@@H]1CC[C@@H](CC(=O)NC)O[C@H]1CO2,6.61% (inactive)
16,C[C@@H]1COCc2cnnn2CC[C@H](Cc2ccccc2)C(=O)N1,-8.72% (inactive)
17,C[C@@H]1CN(C)C(=O)c2cccc(N(C)C)c2O[C@H]1CN(C)S(C)(=O)=O,-2.39% (inactive)
18,C[C@@H]1CC=CC[C@@H](c2ccccc2)NC(=O)[C@H](C)N(C)C(=O)c2ccccc2O1 (mixture of isomers),-2.82% (inactive)
19,C[C@H]1CCCCO[C@@H](CN(C)C(=O)Nc2ccccc2)[C@@H](C)CN([C@@H](C)CO)C(=O)c2cc(NC(=O)CCC(F)(F)F)ccc2O1,-5.23% (inactive)
20,O=C(C[C@H]1C[C@H]2c3cc(NC(=O)CC4CC4)ccc3O[C@H]2[C@H](CO)O1)NCc1cc(F)ccc1F,-4.07% (inactive)
21,O=C1N[C@H](c2ccccc2)COCc2cn(nn2)CC[C@H]1Cc1cccc(Cl)c1,-1.96% (inactive)
22,O=C(C[C@H]1CC[C@@H]2[C@H](COC[C@@H](O)CN2CC2CC2)O1)NCC1CC1,-7.99% (inactive)
23,CC(=O)N(C)C[C@H]1Oc2ncc(C#Cc3ccc(F)cc3)cc2C(=O)N([C@H](C)CO)C[C@@H]1C,11.6% (inactive)

row,SMILES,inhibition
1,COc1ccc(Nc2nc(N)nc(CSC(=S)N3CCC(C)CC3)n2)cc1,4.46% (inactive)
2,COc1ccc(NC(=O)N2C[C@H](O)COC[C@H]3O[C@@H](CC(=O)N4CCN(C)CC4)CC[C@@H]32)cc1,-2.89% (inactive)
3,Cc1noc(C)c1S(=O)(=O)N(C)C[C@H]1Oc2ccc(N(C)C)cc2C(=O)N([C@H](C)CO)C[C@@H]1C,-9.54% (inactive)
4,CCCN1[C@H](CO)[C@H](c2ccc(C#CC3CCCCC3)cc2)[C@@H]1CNC(=O)C1CC1,-11.7% (inactive)
5,O=C(c1cnccn1)N1CC(=O)N2[C@H](C1)[C@@H](c1ccc(C#CC3CCCC3)cc1)[C@@H]2CO,0.368% (inactive)
6,O=C1NCCOCc2cn(nn2)CC[C@@H]1Cc1ccccc1,-3.44% (inactive)
7,O=C(NC(=O)c1ccccc1)Nc1ccccc1O,-0.509% (inactive)
8,O=C(O)C[C@H]1C=C[C@@H](NC(=O)Nc2cc(F)ccc2F)[C@@H](CO)O1,-9.56% (inactive)
9,Cc1ccc(CS(=O)(=O)c2ncc(Cl)c(C(=O)Nc3nnc(C)s3)n2)cc1,0.254% (inactive)
10,C=C(C)C[C@H]1CCn2cc(nn2)COCCNC1=O,-4.67% (inactive)
11,O=C(C1CCCCC1)N1CC(=O)N2[C@H](CO)[C@H](c3ccc(-c4ccccc4F)cc3)[C@H]2C1,-7.64% (inactive)
12,COc1ccc2c3c(n(C)c2c1)[C@H](CO)N(C(=O)c1ccncc1)CC31CCN(CC2CC2)CC1,-1.91% (inactive)
13,COCC(=O)Nc1ccc2c(c1)OC[C@@H](C)N(Cc1ccccc1C(=O)O)C[C@@H](C)[C@H](OC)CN(C)C2=O,-5.62% (inactive)
14,CO[C@H]1CN(C)C(=O)c2cc(NS(=O)(=O)c3ccccc3)ccc2OC[C@@H](C)N(Cc2nccs2)C[C@@H]1C,-0.524% (inactive)
15,CC(=O)N1[C@H](CNC(=O)CN(C)C)[C@H](c2ccc(C3=CCCC3)cc2)[C@@H]1CO,13.6% (inactive)
16,COc1ccc2c3c([nH]c2c1)[C@@H](CO)N(Cc1ccccc1)CC31CCN(Cc2cncnc2)CC1,-11.5% (inactive)
17,CNC(=O)C[C@@H]1CC[C@@H]2[C@H](COc3ccc(NC(=O)c4cccs4)cc3C(=O)N2C)O1,-9.79% (inactive)
18,C[C@@H]1CC=CC[C@@H](c2ccccc2)NC(=O)[C@@H](Cc2ccccc2)N(C)C(=O)c2ccccc2O1 (mixture of isomers),15.9% (inactive)
19,C[C@@H]1CN(C)C(=O)c2cc([N+](=O)[O-])ccc2O[C@@H]1CN(C)C(=O)OC(C)(C)C,-15.7% (inactive)
20,O=C(OCC(O)C(O)COC(=O)c1ccccc1)c1ccccc1 (configuration not stated),2.45% (active)
21,Cc1cccc(S(=O)(=O)N2CC[C@@H]3[C@H]2c2cc(C#Cc4ccccc4F)ccc2N[C@@H]3CO)c1,15.8% (inactive)

# From PubChem BioAssay AID743247 (Broad Institute, 2014)
